# PAFAH1B2 FP inh: blocks human PAF acetylhydrolase 1b catalytic subunit 2; recombinant PAFAH1B2, FP-rhodamine activity probe, fluorescence polarization; inhibition, % at 3.39 µM; 1.2% of 340,000 active;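 active means inhibition above the mean of all tested compounds plus 3 SD, cut at about 24% in these data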
# PAFAH2 inh: inhibitors of human PAFAH2. Q99487. recombinant PAFAH2, FP-rhodamine activity probe, fluorescence polarization. inhibition, % at 3.39 µM. 0.99% of 340,000 active. AID 492956;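 active means inhibition above the mean over all tested compounds plus 3 SD, cut at about 30% in these data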;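 further: inhibitors block probe labeling of enzyme so polarization drops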
# Apaf1 inhib: human Apaf-1 inhibition. AID 489030. 0.71% of 330,000 active. inhibition, % at 20 µM. reconstituted apoptosome caspase-3 activity, DEVD-Rh110 fluorescence. O14727; active means inhibition of at least 40% at 20 µM
#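 Assay system – apoptosome proteins · Medium – Hepes buffer, pH 7.5 · Also added – cytochrome c with DEVD-Rh110 · Timing – 30 min compound preincubation, 50 min activation, room temperature · Detection – Rh110 fluorescence, excitation 480 nm, emission 540 nm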
# TDP2 absorb: TDP2 (human) inhibition, absorbance primary screen. recombinant TDP2, T5PNP hydrolysis, p-nitrophenol absorbance 415 nm. inhibition, % at 12.8 µM. 0.34% of 370,000 active. AID 720702. O95551;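 active means inhibition above the mean of all tested compounds plus 3 SD, set per campaign, cut at about 25% in these data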
# Target sequence (O95551 whole entry, looked up): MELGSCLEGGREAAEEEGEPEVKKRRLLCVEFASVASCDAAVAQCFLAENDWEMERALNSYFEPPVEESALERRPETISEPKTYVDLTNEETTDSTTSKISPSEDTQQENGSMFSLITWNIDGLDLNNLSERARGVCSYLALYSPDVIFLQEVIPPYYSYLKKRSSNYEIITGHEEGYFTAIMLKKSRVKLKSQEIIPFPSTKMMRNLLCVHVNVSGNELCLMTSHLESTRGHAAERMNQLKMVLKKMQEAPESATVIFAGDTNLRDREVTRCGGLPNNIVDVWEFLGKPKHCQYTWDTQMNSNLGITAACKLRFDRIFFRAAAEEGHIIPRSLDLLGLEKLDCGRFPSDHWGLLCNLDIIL
#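 Test system: Human TDP2 enzyme | Reagent: 5 mM T5PNP | Compound dosing: 12.8 µM single point, 1% DMSO | Incubation: Enzyme reaction with compound for 2 h at 37 °C | Technique: p-Nitrophenol epi absorbance | Read-out: % inhibition relative to enzyme-containing and enzyme-free wells | Benchmarks: High control without enzyme, low control DMSO plus TDP2 | Replicates: Singlicate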
# PAFAH1B3 FP inh: blocks human PAF acetylhydrolase 1B catalytic subunit 3; Q15102; recombinant PAFAH1B3, FP-rhodamine probe, fluorescence polarization; inhibition, % at 3.39 µM; 0.28% of 340,000 active; AID 492972;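 active means inhibition above the screen-wide average of all tested compounds plus 3 SD, cut at about 25% in these data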
# Target sequence (Q15102 whole entry, looked up): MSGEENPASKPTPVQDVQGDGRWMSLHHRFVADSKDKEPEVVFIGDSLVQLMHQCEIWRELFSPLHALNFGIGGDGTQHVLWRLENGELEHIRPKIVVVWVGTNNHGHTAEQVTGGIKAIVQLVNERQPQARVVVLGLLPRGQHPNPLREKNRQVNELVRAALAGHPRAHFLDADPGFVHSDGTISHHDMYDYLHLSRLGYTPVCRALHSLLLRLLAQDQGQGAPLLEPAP
# A number is an active result; . = inactive; / = not tested or not shown. Only some compounds are listed: those with a hit (about 2.3% of all), similar ones and a draw of the others.
SMILES,PAFAH1B2 FP inh,PAFAH2 inh,Apaf1 inhib,TDP2 absorb,PAFAH1B3 FP inh
CCOc1ccc(S(=O)(=O)Nc2cc(NS(=O)(=O)c3ccc(OCC)cc3)cc(C(=O)O)c2)cc1,.,.,.,.,.
O=C(O[C@@H]1OC2COC(=O)c3cc(O)c(O)c(O)c3-c3c(cc(O)c(O)c3O)C(=O)O[C@@H]([C@H]1O)[C@@H]2O)c1cc(O)c(O)c(O)c1,26.4,59.0,/,/,37.3
CC(C)C(=O)N1CCC(Oc2cccnc2)CC1,/,/,/,.,/
CCc1ccc(OCCNc2cc(N3CCNC(C)C3)ccc2[N+](=O)[O-])cc1 (stereo not drawn),.,.,75.0,.,.
CC(=O)Nc1cccc(/C(C)=N/Nc2ccc(S(=O)(=O)Nc3ccccc3C(=O)O)cc2[N+](=O)[O-])c1,33.1,38.3,/,.,.
COc1cccc2cc(C(=O)CS(=O)(=O)c3ccc(C(C)(C)C)cc3)c(=O)oc12,42,.,.,.,.
O=C(NC1=N[C@@]2(C=C3CCCCC3n3c(=O)n(-c4ccccc4)c(=O)n32)[C@H](Cc2ccccc2)N1Cc1ccccc1)c1ccccc1 (stereo partly drawn),/,/,/,.,/
CCN(Cc1ccccc1)c1ccc(/C=N/NC(=S)NC(C)C)cc1,26,.,.,.,.
COC(=O)[C@]12C[C@H](CC(=O)N3CCN(C(=O)C4CC4)CC3)C(=O)N(Cc3ccc(Cl)cc3Cl)C1=C[C@H](C(C)C)O[C@@H]2C1CC1,/,/,/,.,/
CCCCn1c(N)c(N(CC(C)C)C(=O)CN2C(=O)NC3(CCC(C(C)(C)CC)CC3)C2=O)c(=O)[nH]c1=O (stereo not drawn),31,.,/,.,.
CCC(=O)Nn1cnc2c(c1=O)C1(CCCCC1)Cc1ccccc1-2,33.0,.,.,.,.
COc1ccccc1NC(=O)OC1CC2CC1[C@H]1CCCCN1[C@H]2C (stereo partly drawn),/,/,/,.,/
CC(C)(C)OC(=O)[C@H](CCCCN)NC(=O)c1[nH]cnc1C(=O)N[C@@H](Cc1ccccc1)C(=O)OCc1ccccc1,.,.,64.5,/,.
CC1CCC2(CC1)SCC(=O)N2c1ccccc1 (stereo not drawn),26.9,.,.,.,.
CC(/C=C1\SC(=S)N(NS(=O)(=O)c2ccc(C)cc2)C1=O)=C\c1ccccc1,28,.,.,.,.
C#CCN1CC(N(C)CCOC(=O)CC2C=CCC2)CS1(=O)=O (stereo not drawn),/,/,/,.,/
CCNC(=O)COC(=O)c1sccc1C,.,.,.,.,.
O=[N+]([O-])c1cncc2[nH]cnc12,/,/,/,.,/
CCOC(=O)c1c(S(=O)(=O)N2c3ccccc3CC2C)c(C)n(C)c1C (stereo not drawn),.,.,.,.,.
CC(NC(=O)COC(=O)C1=COCCO1)C12CC3CC(CC(C3)C1)C2 (stereo not drawn),25,52,.,.,.
CCOC(=O)Cc1csc(N/C(=N/S(=O)(=O)c2ccc(Cl)cc2)c2ccccc2)n1,.,.,63,.,.
COC(=O)N1C[C@H](OC(=O)c2ccc(-c3ccccc3)cc2)[C@H]2C[C@@H]1c1ccccc1O2,/,/,/,.,/
CCOC(=O)CC[C@H]1CC[C@]2(CCCN(C(=O)c3cccnc3)C2)O1,/,/,/,.,/
O=C(/C=N/O)Nc1ccc2sc3ccccc3c2c1,42,47,.,.,62
O=C(COc1ccc(Cl)cc1)c1ccc(O)cc1O,26.8,.,.,.,.
SMILES,PAFAH1B2 FP inh,PAFAH2 inh,Apaf1 inhib,TDP2 absorb,PAFAH1B3 FP inh
C=CCOc1ccc(C2OC34CCCCC3C(C#N)(C#N)C2(C#N)C(=N)O4)cc1 (stereo not drawn),42,56,.,/,51
Cc1nc(NC(=O)c2ccccc2)sc1-c1csc(Nc2ccc(C(=O)O)cc2)n1,.,32,/,.,29
CC(=O)Nc1cccc(C(=O)OCC(=O)NC(=O)Cc2ccccc2)c1,.,.,.,.,.
C=CCN1C(=O)[C@H](CC(=O)N2CCN(C(=O)c3ccco3)CC2)[C@@]2(C(=O)OCC)CCCC=C12,/,/,/,.,/
CC[n+]1c(/C=C/N(C)c2ccccc2)n(-c2ccccc2)c2ccc(-c3nc4ccccc4s3)cc21,.,.,82,/,.
CCOC(=O)/C=C(\C)Sc1cc(O)c2ccccc2c1O,.,31,/,59,36
CCN(c1ccccc1)S(=O)(=O)c1cc(NC(=O)Nc2ccccc2C#N)ccc1Cl,.,.,.,.,.
Cc1ccc(S(=O)(=O)N2CCOCC2)cc1NC(=O)COC(=O)Cc1ccc(Cl)cc1,.,.,.,.,.
Cc1c(CC(=O)O)c(=O)oc2c(C)c3occ(-c4ccc(Br)cc4)c3cc12,29,.,.,.,.
O=C(COC(=O)c1cccc(Cl)c1)NCc1ccccc1,.,.,.,.,.
Cc1[nH]c2ccccc2c1CC(=O)Nc1ccc(Nc2cccnc2)c(-c2ccc(OC(F)(F)F)cc2)c1,/,/,/,.,/
O=C(Nc1ccc(F)cc1)OCc1cn(Cc2ccccc2)nn1,/,/,/,.,/
N#Cc1c(Nc2ccccc2)sc(C(=O)c2ccc(F)cc2)c1N,30,.,.,.,.
COc1cc(C2C(C#N)=C(N)OC3=C2C(=O)CCC3)c([N+](=O)[O-])cc1OC (stereo not drawn),.,.,/,.,26.8
COc1ccccc1CNC(=O)COc1cc2c(c3oc(=O)cc(C)c13)CCC(C)(C)O2,27,.,.,.,.
CCC(C)N(C(=O)COC(=O)c1cc([N+](=O)[O-])ccc1N1CCOCC1)C1CCS(=O)(=O)C1 (stereo not drawn),.,.,78.1,.,.
O=C1/C(=C\c2cc([N+](=O)[O-])ccc2O)SC(=S)N1Cc1ccc(Cl)cc1,.,.,/,.,.
CCCC#C/C(CCC)=C1\c2ccccc2C(=O)N1c1ccccc1,/,/,/,.,/
CC1(OC(=O)c2cccs2)C(=O)C=C2C=C3CCCN3C=C2C1=O (stereo not drawn),.,.,61.8,/,.
Cc1c(C=O)c(Cl)n(C)c(=O)c1C#N,.,.,97,39,.
Cc1ccc(S(=O)(=O)CCC(=O)NCCN2C(=O)S/C(=C/c3ccc(F)cc3)C2=O)cc1,33,.,.,.,.
CCC(=O)NCc1c(C)c(C)n(Cc2ccccc2)c1-n1cccc1,27.6,.,.,.,.
O=C(CSc1nnc(-c2ccccn2)n1-c1ccc(Cl)cc1)Nc1ccc(S(=O)(=O)Nc2nccs2)cc1,/,/,/,.,/
COc1ccc(-c2coc3c(C)c4oc(=O)c(CC(=O)O)c(C)c4cc23)cc1,.,.,.,.,.
COc1ccc2nc3cc(Cl)ccc3c(Nc3cc(C(C)C)c(O)cc3C)c2c1,.,.,.,.,.
N#Cc1nc(-c2ccco2)oc1N1CCCC1,.,.,.,.,.
